In test [1] the target is T1, Aminopeptidase N (Plasmodium falciparum FcB1/Columbia) (UniProt O96935).
T1 sequence (whole entry): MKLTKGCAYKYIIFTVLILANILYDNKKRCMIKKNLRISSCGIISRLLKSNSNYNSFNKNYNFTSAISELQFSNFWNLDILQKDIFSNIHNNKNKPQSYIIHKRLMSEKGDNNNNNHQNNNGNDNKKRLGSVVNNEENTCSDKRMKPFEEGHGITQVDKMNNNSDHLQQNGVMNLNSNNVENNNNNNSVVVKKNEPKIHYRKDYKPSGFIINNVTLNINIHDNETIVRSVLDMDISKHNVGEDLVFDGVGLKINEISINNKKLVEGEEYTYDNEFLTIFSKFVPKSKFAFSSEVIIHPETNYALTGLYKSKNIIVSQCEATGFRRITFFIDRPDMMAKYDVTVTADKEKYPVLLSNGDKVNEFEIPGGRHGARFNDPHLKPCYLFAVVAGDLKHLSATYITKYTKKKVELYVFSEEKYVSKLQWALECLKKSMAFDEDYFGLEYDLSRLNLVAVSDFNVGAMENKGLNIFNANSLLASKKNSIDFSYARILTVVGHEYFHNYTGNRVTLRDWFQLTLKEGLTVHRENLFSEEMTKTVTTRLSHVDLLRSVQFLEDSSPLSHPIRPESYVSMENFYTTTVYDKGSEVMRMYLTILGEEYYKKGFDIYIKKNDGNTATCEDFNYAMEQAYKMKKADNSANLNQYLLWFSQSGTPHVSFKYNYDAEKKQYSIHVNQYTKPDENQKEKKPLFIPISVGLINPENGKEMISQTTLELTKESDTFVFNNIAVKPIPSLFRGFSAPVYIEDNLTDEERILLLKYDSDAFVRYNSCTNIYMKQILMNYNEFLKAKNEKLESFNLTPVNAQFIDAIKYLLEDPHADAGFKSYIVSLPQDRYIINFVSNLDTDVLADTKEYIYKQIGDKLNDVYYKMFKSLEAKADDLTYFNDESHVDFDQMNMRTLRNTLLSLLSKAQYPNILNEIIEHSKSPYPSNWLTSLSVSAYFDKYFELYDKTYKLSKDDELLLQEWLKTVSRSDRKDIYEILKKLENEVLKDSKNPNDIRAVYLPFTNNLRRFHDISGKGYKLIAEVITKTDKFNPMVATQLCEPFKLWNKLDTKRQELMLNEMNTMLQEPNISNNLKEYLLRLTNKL
In words: Inhibition of Plasmodium falciparum FcB1 M1 aminopeptidase at 10 uM. In a few lines:
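Native enzyme purified from P. falciparum FcB1, diluted 10-fold in 25 mM Tris-HCl pH 7.4. Preincubated with inhibitor for 10 min at room temperature, then Leu-pNA substrate added (0.3 mM stock, Km 0.099 mM). Kinetics followed at 405 nm at room temperature. Initial velocities normalized to a no-inhibitor control. Single-point screen at 10 µM; IC50 from velocity versus inhibitor concentration curves. Bestatin used as reference.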

Test [2] deals with T2, Aminopeptidase N (Sus scrofa) (UniProt P15145).
T2 sequence (whole entry): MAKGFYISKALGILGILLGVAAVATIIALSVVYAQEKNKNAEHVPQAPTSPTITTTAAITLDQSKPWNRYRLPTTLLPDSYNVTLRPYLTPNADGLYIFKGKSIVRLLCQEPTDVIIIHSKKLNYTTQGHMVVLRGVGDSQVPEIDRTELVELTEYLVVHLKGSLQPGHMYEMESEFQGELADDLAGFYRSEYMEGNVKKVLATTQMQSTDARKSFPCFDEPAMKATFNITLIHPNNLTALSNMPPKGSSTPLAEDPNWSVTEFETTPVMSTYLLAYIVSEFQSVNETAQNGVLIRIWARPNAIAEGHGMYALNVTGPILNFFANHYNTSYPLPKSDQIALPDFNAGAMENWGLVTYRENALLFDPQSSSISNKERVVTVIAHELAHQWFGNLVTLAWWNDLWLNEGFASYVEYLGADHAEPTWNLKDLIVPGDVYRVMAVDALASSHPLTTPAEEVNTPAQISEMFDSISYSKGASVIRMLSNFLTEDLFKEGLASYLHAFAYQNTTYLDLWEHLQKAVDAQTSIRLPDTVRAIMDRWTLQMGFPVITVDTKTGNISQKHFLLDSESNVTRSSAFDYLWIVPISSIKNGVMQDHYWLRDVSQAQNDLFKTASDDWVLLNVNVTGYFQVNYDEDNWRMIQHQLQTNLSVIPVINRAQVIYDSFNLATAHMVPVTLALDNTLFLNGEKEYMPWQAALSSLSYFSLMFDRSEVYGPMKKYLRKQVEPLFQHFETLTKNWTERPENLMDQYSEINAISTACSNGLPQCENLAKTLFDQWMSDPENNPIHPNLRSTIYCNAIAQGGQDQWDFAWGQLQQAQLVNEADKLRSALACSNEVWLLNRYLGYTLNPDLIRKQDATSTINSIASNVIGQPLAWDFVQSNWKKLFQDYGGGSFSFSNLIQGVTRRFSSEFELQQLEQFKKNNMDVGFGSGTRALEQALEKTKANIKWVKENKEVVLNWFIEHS
In words: Inhibition of pig kidney microsomal APN at 10 uM. In a few lines:
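Porcine kidney microsomal APN (ammonium sulfate suspension) diluted 600-fold in 25 mM Tris-HCl pH 7.4. Preincubated with inhibitor for 10 min at room temperature, then Leu-pNA added (0.3 mM stock). Hydrolysis followed at 405 nm at room temperature. Rates normalized to a no-inhibitor control. Single point at 10 µM; IC50 from concentration-velocity curves. Bestatin used as reference.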

The term inhibition denotes the change of the read-out against control, counted positive when it falls.

On to `CC(C)CC(C(=O)NO)C(=O)N1CCc2ccccc2C1` (configuration not stated), for which the results for the inhibition in test [1] and in test [2] were 74% and 90%, respectively.

On to `O=C(CC(=O)N[C@H]1CCN(Cc2ccccc2)C1)NO`, for which the inhibition was -3% in test [1] and 19% in test [2].

On to `CN(CCCNC(=O)C(Cc1ccccc1)C(=O)NO)c1ccccc1` (configuration not stated), for which the inhibition was determined as 67% in test [1] and 46% in test [2].

Consider `O=C(CC(=O)N1CCN(C(c2ccccc2)c2ccccc2)CC1)NO`, for which the inhibition worked out at 21% in test [1] and 14% in test [2].

Regarding `NC(C(=O)NO)C(=O)NCc1cccnc1` (configuration not stated), the inhibition in test [1] was -6%; in test [2] it was 24%.

Consider `O=C(NO)C(Cc1cccc(Oc2ccccc2)c1)C(=O)NCCc1ccccc1` (configuration not stated), for which the inhibition in test [1] turned out to be 98%; in test [2], 88%.

As to `CC(C)CC(C(=O)NO)C(=O)N(CCc1ccccc1)Cc1ccccc1` (configuration not stated), the inhibition turned out to be 42% in test [1] and 105% in test [2].

As to `O=C(CC(=O)NCCCc1ccccc1)NO`, the inhibition in test [1] was determined as 2%; in test [2] it was 15%.

In the case of `CC(C)CC(C(=O)NO)C(=O)N(CCCCc1ccccc1)CC(C)C` (configuration not stated), the inhibition in test [1] stood at 42%; in test [2], 60%.

As to `O=C(CC(=O)NC1Cc2ccccc2C1)NO`, the inhibition was -2% in test [1] and 12% in test [2].

Take `CC(C)CC(C(=O)NO)C(=O)N1CCC(n2c(=O)[nH]c3ccccc32)CC1` (configuration not stated): the inhibition in test [1] amounted to 15%; in test [2], 54%.

For `CN(CCCNC(=O)C(Cc1cccc(Oc2ccccc2)c1)C(=O)NO)c1ccccc1` (configuration not stated), the inhibition in test [1] came to 77%; in test [2], 83%.

On to `CC(C)CC(C(=O)NO)C(=O)NCc1cccc(-c2ccccc2)c1` (configuration not stated), for which the inhibition was 69% in test [1] and 95% in test [2].

On to `CC(C)CC(C(=O)NO)C(=O)NCCNc1cccc2ccccc12` (configuration not stated), for which the figures for the inhibition in test [1] and in test [2] were 42% and 93%, respectively.

For the molecule `NC(C(=O)NO)C(=O)N1CCC(Cc2ccccc2)CC1` (configuration not stated), the inhibition in test [1] worked out at 45%; in test [2], 39%.

On to `CN(Cc1ccccc1)C(=O)C(Cc1cccc(Oc2ccccc2)c1)C(=O)NO` (configuration not stated), for which the inhibition in test [1] is 86%; in test [2], 89%.

In the case of `NC(C(=O)NO)C(=O)NC1Cc2ccccc2C1` (configuration not stated), the inhibition in test [1] was 20%; in test [2], 36%.

For the molecule `O=C(CC(=O)N1CCC2(CCNc3ccccc3O2)CC1)NO`, the inhibition in test [1] is -5%; in test [2], 27%.

`O=C(NO)C(Cc1ccccc1)C(=O)N1CCN(Cc2ccc3c(c2)OCO3)CC1` (configuration not stated): the inhibition stood at 53% in test [1] and 29% in test [2].

On to `Cc1ccccc1CNC(=O)C(N)C(=O)NO` (configuration not stated), for which the inhibition came out at 9% in test [1] and 23% in test [2].

On to `NC(C(=O)NO)C(=O)NCCc1ccccn1` (configuration not stated), for which the inhibition was -7% in test [1] and 22% in test [2].

For `NC(C(=O)NO)C(=O)N1CCC(n2c(=O)[nH]c3ccccc32)CC1` (configuration not stated), the figures for the inhibition in test [1] and in test [2] were 12% and 34%, respectively.

Consider `CC(C)CC(C(=O)NO)C(=O)N1CCN(Cc2ccccc2)CC1` (configuration not stated), for which the inhibition amounted to 29% in test [1] and 28% in test [2].

`NC(C(=O)NO)C(=O)NCc1ccc(C(F)(F)F)cc1` (configuration not stated): the inhibition in test [1] stood at 6%; in test [2], 55%.

On to `O=C(CC(=O)NCc1cccc(Oc2ccccc2)c1)NO`, for which the inhibition in test [1] turned out to be 44%; in test [2] it was 55%.

As to `NC(C(=O)NO)C(=O)NCc1cccc(-c2ccccc2)c1` (configuration not stated), the inhibition in test [1] amounted to 35%; in test [2] it was 62%.

As to `O=C(NO)C(Cc1cccc(Oc2ccccc2)c1)C(=O)NCc1cccnc1` (configuration not stated), the inhibition in test [1] stood at 99%; in test [2] it was 85%.

For `O=C(NO)C(Cc1cccc(Oc2ccccc2)c1)C(=O)N1CCC(n2c(=O)[nH]c3ccccc32)CC1` (configuration not stated), the inhibition is 74% in test [1] and 76% in test [2].

As for `O=C(NO)C(Cc1cccc(Oc2ccccc2)c1)C(=O)N1CCN(c2ccccc2)CC1` (configuration not stated), the inhibition is 38% in test [1] and 63% in test [2].

Consider `O=C(NO)C(Cc1ccccc1)C(=O)NC1CCN(Cc2ccccc2)CC1` (configuration not stated), for which the values for the inhibition in test [1] and in test [2] were 3% and 21%, respectively.

With `NC(C(=O)NO)C(=O)NCCc1ccccc1` (configuration not stated), the inhibition in test [1] was -8%; in test [2], 25%.

Turning to `O=C(CC(=O)N1CCN(Cc2ccccc2)CC1)NO`, the inhibition stood at 8% in test [1] and 23% in test [2].

In the case of `O=C(NO)C(Cc1cccc(Oc2ccccc2)c1)C(=O)N1CCN(C(c2ccccc2)c2ccccc2)CC1` (configuration not stated), the inhibition in test [1] was -6%; in test [2], 41%.

`O=C(NO)C(Cc1cccc(Oc2ccccc2)c1)C(=O)NCCc1ccccn1` (configuration not stated): the inhibition in test [1] was 67%; in test [2], 85%.

With `O=C(NO)C(Cc1ccccc1)C(=O)N1CCN(C(c2ccccc2)c2ccccc2)CC1` (configuration not stated), the inhibition amounted to 0% in test [1] and 14% in test [2].

In the case of `O=C(NO)C(Cc1ccccc1)C(=O)N1CCN(c2ccccc2)CC1` (configuration not stated), the inhibition in test [1] amounted to 20%; in test [2], 46%.

Turning to `CC(C)CN(CCCCc1ccccc1)C(=O)C(Cc1cccc(Oc2ccccc2)c1)C(=O)NO` (configuration not stated), the inhibition is 36% in test [1] and 52% in test [2].

Consider `CN(Cc1ccccc1)C(=O)C(N)C(=O)NO` (configuration not stated), for which the results for the inhibition in test [1] and in test [2] were -1% and 29%, respectively.

Consider `CN(CCCCc1ccccc1)C(=O)CC(=O)NO`, for which the inhibition in test [1] was -4%; in test [2], 11%.

`O=C(NO)C(Cc1ccccc1)C(=O)NCCc1ccccn1` (configuration not stated): the inhibition turned out to be 29% in test [1] and 47% in test [2].

In the case of `O=C(CC(=O)NCc1cccnc1)NO`, the inhibition in test [1] is 3%; in test [2], 18%.

As for `CC(C)CC(C(=O)NO)C(=O)N(C)Cc1ccccc1` (configuration not stated), the inhibition in test [1] was found to be 23%; in test [2], 37%.

Consider `NC(C(=O)NO)C(=O)NCc1ccc(F)cc1` (configuration not stated), for which the inhibition in test [1] is 9%; in test [2], 18%.

Regarding `NC(C(=O)NO)C(=O)NC1CCN(Cc2ccccc2)CC1` (configuration not stated), the results for the inhibition in test [1] and in test [2] were -4% and 25%, respectively.

For `CC(C)CC(C(=O)NO)C(=O)N[C@H]1CCN(Cc2ccccc2)C1` (some centres not stated), the inhibition stood at 58% in test [1] and 86% in test [2].

Regarding `CC(C)CC(C(=O)NO)C(=O)N1CCN(c2ccccc2)CC1` (configuration not stated), the inhibition was 38% in test [1] and 103% in test [2].

Source of the values: ChEMBL document CHEMBL1142961, “Novel selective inhibitors of the zinc plasmodial aminopeptidase PfA-M1 as potential antimalarial agents” (J Med Chem, 2007).
